Data as given in ChEMBL document CHEMBL1157985, “Antiplasmodial and cytotoxic activity of natural bisbenzylisoquinoline alkaloids” (J Nat Prod, 1999).

What was measured:
Plasmodium falciparum [1] = assay: Antiplasmodial activity against chloroquine-resistant Plasmodium falciparum W2 infected human erythrocytes as [3H]hypoxanthine uptake after 24 hrs; format: functional, organism-based
Outline: (§1)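 P. falciparum (D6, W2) cultured in type A+ human erythrocytes, RPMI-1640 with NaHCO3, HEPES and 10% heat-inactivated human plasma, 37 °C under 5% O2/5% CO2/90% N2. Infected red cells at 0.5-1.0% parasitemia, 1.0% hematocrit exposed to compound, duplicate seven-point series, 24 h; then 0.5 μCi [3H]hypoxanthine per well for 18 h more. Filter harvest, scintillation counting; IC50 by nonlinear regression versus zero-drug controls.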

KB = assay: Cytotoxicity against human KB cells after 72 hrs by SRB assay; format: functional; conditions: read-out: ED50 (the source's name)
Outline: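 KB-3 cells grown in DMEM with 10% FBS at 37 °C and 5% CO₂ to 60–70% confluence, then used 1 day after a medium change. Samples were dissolved in DMSO and serially diluted in 10% aqueous DMSO. 5×10⁴ cells were exposed for 72 h at 37 °C, then TCA-fixed, stained with 0.4% SRB and read at 515 nm. Zero-day control was subtracted and values expressed relative to solvent control; ED50 by nonlinear regression.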

[2] = Selectivity index, ratio of ED50 for human KB cells to IC50 for chloroquine-resistant Plasmodium falciparum W2; format: functional
[3] = Selectivity index, ratio of ED50 for human KB cells to IC50 for […] Plasmodium falciparum D6; format: functional
Plasmodium falciparum [4] = assay: Antiplasmodial activity against chloroquine-sensitive Plasmodium falciparum D6 infected human erythrocytes as [3H]hypoxanthine uptake after 24 hrs; format: functional, organism-based; outline: as §1

Compound	IC50 (Plasmodium falciparum [1]) [nM]	EC50 (KB) [nM]	Selectivity Index [2]	Selectivity Index [3]	IC50 (Plasmodium falciparum [4]) [nM]
COc1ccc2cc1Oc1cc3c(cc1OC)CCN(C(C)=O)[C@H]3Cc1ccc(cc1)Oc1c3c(cc4c1[C@H](C2)N(C)CC4)OCO3	1200	8360	7	3.6	2320
COc1ccc2cc1Oc1cc3c(cc1OC)CCN(C)[C@@H]3Cc1ccc(cc1)Oc1c(O)c(OC)cc3c1[C@@H](C2)N(C)CC3	387	7700	20	60	128
COc1ccc2cc1Oc1cc3c(cc1OC)CCN=C3Cc1ccc(cc1)Oc1c3c(cc4c1[C@@H](C2)N(C)CC4)OCO3	2100	> 33900	>16.1	>6.8	4980
CN1CCc2cc3c4cc2[C@@H]1Cc1ccc(O)c(c1)Oc1ccc(cc1)C[C@H]1c2c(cc(O)c(c2O4)O3)CCN1C	259	4900	19	55	90
COc1ccc2cc1Oc1ccc(cc1)C[C@H]1c3cc(c(OC)cc3CCN1C)Oc1c(OC)c(OC)cc3c1[C@H](C2)N(C)CC3 [FANCHININ]	257	5800	22	20	288
COc1ccc2cc1Oc1ccc(cc1)C[C@@H]1c3c(cc(OC)c(O)c3Oc3cc4c(cc3OC)CCN[C@@H]4C2)CCN1C	375	9800	26	92	106
COc1cc2c3c4c1Oc1cc5c(cc1O4)[C@H](Cc1ccc(O)c(c1)Oc1ccc(cc1)C[C@@H]3NCC2)N(C)CC5	281	3800	14	79	48
COc1cc2c3cc1Oc1c(O)c(OC)cc4c1[C@H](Cc1ccc(cc1)Oc1cc(ccc1O)C[C@H]3N(C)CC2)N(C)CC4	1400	14800	11	33	446
COc1ccc2cc1Oc1cc3c(cc1OC)CCN(C(C)=O)[C@H]3Cc1ccc(cc1)Oc1c3c(cc4c1[C@@H](C2)N(C)CC4)OCO3	1050	13600	13		1910
COc1ccc2cc1Oc1ccc(cc1)C[C@@H]1c3cc(c(OC)cc3CCN1C)Oc1c(OC)c(OC)cc3c1[C@@H](C2)N(C)CC3 [PHAEANTHINE]	498	10800	22	35	305
COc1cc2c3cc1Oc1c(O)c(OC)cc4c1[C@@H](Cc1ccc(cc1)Oc1cc(ccc1O)C[C@H]3N(C)CC2)N(C)CC4	105	8600	82	300	29
COc1cc2c(cc1O)[C@H](Cc1ccc(OC)c(Oc3ccc(C[C@H]4c5cc(OC)c(OC)cc5CCN4C)cc3)c1)N(C)CC2 [NEOTHALIBRINE]	135	10100	75	215	47
COc1cc2c3cc1Oc1cc(ccc1O)C[C@H]1c4c(cc(OC)c(c4O)OCc4ccc(cc4)CC3NCC2)CCN1C (some centres undefined)	199	8580	43.2	24.6	348
COc1ccc2cc1Oc1cc3c(cc1OC)CCN[C@@H]3Cc1ccc(cc1)Oc1c3c(cc4c1[C@@H](C2)N(C)CC4)OCO3	676	14400	21.2	27.1	530
COc1ccc2cc1Oc1ccc(cc1)C[C@H]1c3c(cc(OC)c(OC)c3Oc3cc4c(cc3OC)CCN[C@@H]4C2)CCN1C	154	9900	64	130	75
COc1cc2ccnc3c2cc1Oc1cc(ccc1O)C[C@H]1c2c(cc(OC)c(c2O)OCc2ccc(cc2)C3)CCN1C	59	> 33900	>580	>310	110
COc1cc2c3c(c1O)Oc1cc4c(cc1O)CCN(C)[C@H]4Cc1ccc(O)c(c1)Oc1ccc(cc1)C[C@@H]2NCC3	1590	17800	11	20	883
COc1ccc2cc1Oc1ccc(cc1)C[C@H]1c3c(cc4c(c3Oc3cc5c(cc3OC)CCN(C)[C@@H]5C2)OCO4)CCN1C [CEPHARANTHINE]	478	9700	20	42	231

Compound	IC50 (Plasmodium falciparum [1]) [nM]	EC50 (KB) [nM]	Selectivity Index [2]	Selectivity Index [3]	IC50 (Plasmodium falciparum [4]) [nM]
COc1cc2c3cc1Oc1c(O)c(OC)cc4c1[C@H](Cc1ccc(O)c(c1)Oc1ccc(cc1)C[C@H]3N(C)CC2)N(C)CC4	609	17500	29	130	134
COc1ccc2cc1Oc1ccc(cc1)C[C@H]1c3cc(c(OC)cc3CCN1C)Oc1c(O)c(OC)cc3c1[C@@H](C2)NCC3	210	10400	50	92	115
C[C@@H]1CC[C@H]2[C@@H](C)C(=O)O[C@@H]3O[C@@]4(C)CC[C@@H]1[C@]32OO4 [ARTEMISININ]	14.6	> 70900	>4860	>4680	15.1
COc1cc2c3cc1Oc1c(OC)c(OC)cc4c1[C@H](Cc1ccc(cc1)Oc1cc(ccc1O)C[C@@H]3N(C)CC2)N(C)CC4	67	15000	220	350	42
COc1ccc2cc1Oc1ccc(cc1)C[C@H]1c3cc(c(OC)cc3CCN1C)Oc1c(O)c(OC)cc3c1[C@@H](C2)N(C)CC3	378	10700	28	54	199
COc1ccc2cc1Oc1ccc(cc1)C[C@@H]1c3c(cc(OC)c(O)c3Oc3cc4c(cc3OC)CCN(C)[C@@H]4C2)CCN1C	192	4110	21	64	64
COc1ccc2cc1Oc1ccc(cc1)C[C@H]1c3c(cc(O)c4c3Oc3cc5c(cc3O4)CCN(C)[C@H]5C2)CCN1C		6000	54	200	30
COc1ccc2cc1Oc1cc3c(cc1OC)CCN=C3Cc1ccc(cc1)COc1c(OC)cc3c(c1O)[C@H](C2)N(C)CC3	169	> 33800	>200	>98	346
COc1ccc2cc1Oc1cc3c(nccc3cc1OC)Cc1ccc(cc1)COc1c(OC)cc3c(c1O)[C@H](C2)N(C)CC3	66	14700	220	130	115
COc1ccc2cc1Oc1ccc(cc1)C[C@H]1c3c(cc(OC)c4c3Oc3cc5c(cc3O4)CCN(C)[C@H]5C2)CCN1C [ISOTRILOBINE]	788	24000	30	62	388
COc1ccc2cc1Oc1ccc(cc1)C[C@H]1c3c(cc(OC)c(OC)c3Oc3cc4c(cc3OC)CCN(C)[C@@H]4C2)CCN1C [OBABERINE]	347	13800	40	37	371
COc1cc2c3cc1Oc1cc(ccc1O)C[C@@H]1c4c(cc(OC)c(O)c4Oc4ccc(cc4)C[C@@H]3N(C)CC2)CC[N+]1(C)C.[Cl-]	> 16400	> 32800	2	>2.1	15300
COc1cc2c(cc1O)[C@H](Cc1ccc(Oc3cc(C[C@@H]4c5cc(OC)c(OC)cc5CCN4C)ccc3OC)cc1)N(C)CC2	227	> 32100	>140	>150	213
COc1ccc(C[C@H]2c3cc(Oc4cc(OC)c(OC)cc4C[C@H]4c5cc(O)c(OC)cc5CCN4C)c(OC)cc3CCN2C)cc1O	164	> 29900	>180	>490	61
COc1ccc2cc1Oc1ccc(cc1)C[C@H]1c3cc(c(OC)cc3CCN1C)Oc1c(OC)c(OC)cc3c1[C@@H](C2)NCC3				95	106
CCN(CC)CCCC(C)Nc1ccnc2cc(Cl)ccc12 (centres undefined) [CHLOROQUINE]		33700			
OC(c1cc(C(F)(F)F)nc2c(C(F)(F)F)cccc12)C1CCCCN1 (centres undefined) [MEFLOQUINE]	7.78	8430	1080	465	
COc1cc2c3c4c1Oc1cc5c(cc1O4)[C@H](Cc1ccc(O)c(c1)Oc1ccc(cc1)C[C@@H]3N(C)CC2)N(C)CC5 [COCSULINE]	502	10000		110	87
